Test results: ChEMBL document CHEMBL1144446, “Synthesis and Src kinase inhibitory activity of 2-phenyl- and 2-thienyl-7-phenylaminothieno[3,2-b]pyridine-6-carbonitriles” (J Med Chem, 2005)

Assays:
[1] = target: Proto-oncogene tyrosine-protein kinase Src (Homo sapiens, UniProt P12931); test: Inhibition of Src protein tyrosine kinase in LANCE format enzyme assay
[2] = Plasma concentration upon oral dose at 50 mg/kg in mouse after 24 hours; type: ADME, organism-based; set-up: dose 50 mg/kg, route oral
Procedure, shortened: (§1)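 Nude mice received one oral dose of 50 mg/kg in a vehicle of 0.5% methylcellulose and 0.4% Tween 80. Plasma was sampled at 4 and 24 h and analyzed for the amount of parent compound remaining, reported in µg/mL.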

[3] = Plasma concentration upon oral dose at 50 mg/kg in mouse after 4 hours; type: ADME, organism-based; set-up: dose 50 mg/kg, route oral; procedure, shortened: as §1
K562 = test: cells; conditions: Homo sapiens

Sequence of Proto-oncogene tyrosine-protein kinase Src (P12931 2-536 limits assumed): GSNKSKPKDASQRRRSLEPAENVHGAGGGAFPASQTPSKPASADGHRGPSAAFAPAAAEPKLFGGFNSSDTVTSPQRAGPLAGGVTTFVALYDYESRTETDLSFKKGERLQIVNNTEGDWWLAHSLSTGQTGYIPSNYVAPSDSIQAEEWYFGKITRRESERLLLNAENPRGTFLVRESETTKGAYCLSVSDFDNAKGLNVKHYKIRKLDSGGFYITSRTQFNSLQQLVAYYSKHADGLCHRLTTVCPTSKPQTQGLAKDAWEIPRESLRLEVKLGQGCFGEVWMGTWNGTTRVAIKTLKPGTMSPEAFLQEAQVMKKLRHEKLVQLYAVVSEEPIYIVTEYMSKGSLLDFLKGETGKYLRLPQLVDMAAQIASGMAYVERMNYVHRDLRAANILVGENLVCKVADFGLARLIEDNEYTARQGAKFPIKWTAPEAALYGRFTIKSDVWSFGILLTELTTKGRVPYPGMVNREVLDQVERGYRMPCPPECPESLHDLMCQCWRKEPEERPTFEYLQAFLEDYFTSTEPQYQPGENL

Structure (SMILES)	IC50 [1]	concentration at 24 h [2]	concentration at 4 h [3]	IC50 (K562)
CN(C)Cc1ccc(-c2cc3ncc(C#N)c(Nc4ccc(Cl)cc4Cl)c3s2)cc1	53 nM	–	–	–
COc1cc(Nc2c(C#N)cnc3cc(-c4ccc(CN5CCCCC5)cc4)sc23)c(Cl)cc1Cl	17 nM	–	–	–
CN1CCN(Cc2cc(-c3cc4ncc(C#N)c(Nc5ccc(Cl)cc5Cl)c4s3)cs2)CC1	67 nM	–	–	–
CN1CCN(Cc2ccc(-c3cc4ncc(C#N)c(Nc5ccc(Oc6ccccc6)cc5)c4s3)cc2)CC1	140 nM	–	–	–
COc1cc(Nc2c(C#N)cnc3cc(-c4csc(CN5CCN(C)CC5)c4)sc23)c(Cl)cc1Cl	–	320 ng/mL	1000 ng/mL	–
COc1cc(Nc2c(C#N)cnc3cc(-c4ccc(CN5CCN(C)CC5)cc4)sc23)c(Cl)cc1Cl	–	400 ng/mL	2200 ng/mL	32 nM
COc1cc(Nc2c(C#N)cnc3cc(OCCCN4CCN(C)CC4)c(OC)cc23)c(Cl)cc1Cl [BOSUTINIB]	–	–	–	20 nM
COc1cc(Nc2c(C#N)cnc3cc(-c4ccc(CN5CCSCC5)cc4)sc23)c(Cl)cc1Cl	52 nM	–	–	–
CCOc1cc(Nc2c(C#N)cnc3cc(-c4ccc(CN5CCN(C)CC5)cc4)sc23)c(Cl)cc1Cl	980 nM	–	–	–
COc1cc(Nc2c(C#N)cnc3cc(-c4ccc(N(C)C)cc4)sc23)c(Cl)cc1Cl	110 nM	–	–	–
CCOc1cc(Nc2c(C#N)cnc3cc(-c4csc(CN5CCN(C)CC5)c4)sc23)c(Cl)cc1Cl	1300 nM	–	–	–
COc1cc(Nc2c(C#N)cnc3cc(-c4ccc(C(=O)N(C)C)cc4)sc23)c(Cl)cc1Cl	23 nM	–	–	–
COc1cc(Nc2c(C#N)cnc3cc(-c4ccsc4CN4CCN(C)CC4)sc23)c(Cl)cc1Cl	420 nM	–	–	–

The remaining molecules from weak to strong by IC50 [1], led by results:

IC50 [1]	concentration at 24 h [2]	concentration at 4 h [3]	IC50 (K562)	Structure (SMILES)
15 nM	–	–	–	COc1cc(Nc2c(C#N)cnc3cc(-c4ccc(CCN5CCN(C)CC5)cc4)sc23)c(Cl)cc1Cl
13 nM	59 ng/mL	1600 ng/mL	–	COc1cc(Nc2c(C#N)cnc3cc(-c4ccc(C(=O)N5CCN(C)CC5)cc4)sc23)c(Cl)cc1Cl
11 nM	–	–	–	CCCCNCc1ccc(-c2cc3ncc(C#N)c(Nc4cc(OC)c(Cl)cc4Cl)c3s2)cc1
9.1 nM	2 ng/mL	200 ng/mL	–	COc1cc(Nc2c(C#N)cnc3cc(-c4ccc(CN(C)C)cc4)sc23)c(Cl)cc1Cl
8.8 nM	–	–	–	COc1cc(Nc2c(C#N)cnc3cc(-c4ccc(CCN(C)C)cc4)sc23)c(Cl)cc1Cl
8.2 nM	–	–	–	CCN1CCN(Cc2ccc(-c3cc4ncc(C#N)c(Nc5cc(OC)c(Cl)cc5Cl)c4s3)cc2)CC1
7.4 nM	69 ng/mL	1700 ng/mL	–	COc1cc(Nc2c(C#N)cnc3cc(-c4ccc(CN5CCN(CCO)CC5)cc4)sc23)c(Cl)cc1Cl
7.2 nM	3 ng/mL	1100 ng/mL	–	COc1cc(Nc2c(C#N)cnc3cc(-c4ccc(CN5CCNCC5)cc4)sc23)c(Cl)cc1Cl
